Assay results taken from ChEMBL document CHEMBL1137328, “5-pyrrolidinylsulfonyl isatins as a potential tool for the molecular imaging of caspases in apoptosis” (J Med Chem, 2006).
Active and inactive are the calls of the source. No cut-off for these calls is given here.

How the values were obtained:
[1] = target: Caspase-8 (Homo sapiens, UniProt Q14790); assay: Inhibition of caspase 8
Outline: (§1)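 Recombinant human caspase-1, -6 or -8 at 0.5 units per assay, preincubated 10 min at 37 °C with compound in DMSO at single doses from 5 pM to 500 µM. Fluorogenic AMC substrate then added at 10 µM final (caspase-1 Ac-YVAD-AMC, caspase-6 Ac-VEID-AMC, caspase-8 Ac-IETD-AMC) for a further 10 min. Read-out was AMC fluorescence. IC50 taken by nonlinear regression.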

[2] = target: T1, Caspase-3 (Homo sapiens, UniProt P42574); assay: Inhibition of caspase 3
T1 sequence (P42574 whole entry): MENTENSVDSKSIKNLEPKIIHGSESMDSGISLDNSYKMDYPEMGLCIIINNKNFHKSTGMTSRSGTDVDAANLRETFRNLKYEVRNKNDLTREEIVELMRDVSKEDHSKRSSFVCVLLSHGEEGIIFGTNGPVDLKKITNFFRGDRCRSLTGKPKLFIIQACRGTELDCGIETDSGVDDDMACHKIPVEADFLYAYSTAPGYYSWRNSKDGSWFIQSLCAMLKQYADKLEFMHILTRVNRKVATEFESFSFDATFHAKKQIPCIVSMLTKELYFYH
Outline: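 Recombinant human caspases (0.5 units/assay) preincubated 10 min at 37 °C with isatin in DMSO (single doses, 5 pM–500 µM). The buffer for all was 0.1% CHAPS, 100 mM NaCl, 2 mM EDTA, 10% sucrose, with 20 mM HEPES pH 7.4. Caspase-1 used 100 mM HEPES and β-mercaptoethanol, and caspase-7 used β-mercaptoethanol. AMC substrates at 10 µM for 10 min: YVAD (caspase-1), DEVD (caspase-3/-7), VEID (caspase-6), IETD (caspase-8). IC50 by nonlinear regression.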

[3] = target: T1, Caspase-3; assay: Binding affinity to human caspase 3
Outline: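 Recombinant full-length human caspase-3 (1 unit/assay, 0.5 pM) preincubated 10 min at 37 °C with isatin in DMSO (single doses, 5 pM–500 µM) in 25 mM HEPES pH 7.5, 0.1% CHAPS, 50 mM KCl, 5 mM β-mercaptoethanol. Ac-DEVD-AMC (10 µM final) then added for 10 min. IC50 by nonlinear regression, converted to Ki = IC50/(1+[S]/KM). Mean of three assays.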

[4] = target: T2, Caspase-1 (Homo sapiens, UniProt P29466); assay: Inhibition of caspase 1; outline: as §1
T2 sequence (P29466 whole entry): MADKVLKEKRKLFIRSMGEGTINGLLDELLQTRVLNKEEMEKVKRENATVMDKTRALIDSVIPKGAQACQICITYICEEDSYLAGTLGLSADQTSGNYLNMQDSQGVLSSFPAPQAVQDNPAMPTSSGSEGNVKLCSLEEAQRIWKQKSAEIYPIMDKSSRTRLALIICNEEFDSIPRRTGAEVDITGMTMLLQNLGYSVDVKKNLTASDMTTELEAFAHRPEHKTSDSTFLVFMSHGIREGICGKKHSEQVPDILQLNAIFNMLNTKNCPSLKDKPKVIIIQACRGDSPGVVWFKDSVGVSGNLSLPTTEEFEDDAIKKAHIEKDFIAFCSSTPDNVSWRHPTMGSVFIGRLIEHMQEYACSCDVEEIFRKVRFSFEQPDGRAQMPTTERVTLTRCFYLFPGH

[5] = target: T3, Caspase-7 (Homo sapiens, UniProt P55210); assay: Inhibition of caspase 7
T3 sequence (P55210 whole entry): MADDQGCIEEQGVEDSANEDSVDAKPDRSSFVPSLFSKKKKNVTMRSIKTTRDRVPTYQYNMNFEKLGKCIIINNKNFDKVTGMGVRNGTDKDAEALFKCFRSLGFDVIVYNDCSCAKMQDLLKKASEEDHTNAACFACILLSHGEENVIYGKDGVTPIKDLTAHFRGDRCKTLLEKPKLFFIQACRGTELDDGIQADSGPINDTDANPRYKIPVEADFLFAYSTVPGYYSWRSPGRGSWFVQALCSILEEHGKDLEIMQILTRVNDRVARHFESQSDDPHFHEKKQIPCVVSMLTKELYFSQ
Outline: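 Inhibitor in DMSO (final 5 pM–500 µM, single doses) preincubated 10 min, then Ac-DEVD-AMC (final 10 µM) reacted 10 min. Cleaved AMC quantified by fluorescence; IC50 by nonlinear regression.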

[6] = target: T4, Caspase-6 (Homo sapiens, UniProt P55212); assay: Inhibition of caspase 6; outline: as §1
T4 sequence (P55212 whole entry): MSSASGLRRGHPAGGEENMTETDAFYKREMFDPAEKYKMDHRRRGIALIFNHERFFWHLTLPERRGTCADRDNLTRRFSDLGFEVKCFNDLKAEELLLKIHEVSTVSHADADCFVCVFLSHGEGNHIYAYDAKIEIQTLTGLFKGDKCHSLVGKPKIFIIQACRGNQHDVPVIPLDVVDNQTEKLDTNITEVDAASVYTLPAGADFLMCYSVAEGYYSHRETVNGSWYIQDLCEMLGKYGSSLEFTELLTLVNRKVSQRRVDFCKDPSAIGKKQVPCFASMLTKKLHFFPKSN

[7] = tested on: HUVEC; assay: Inhibition of caspase 8 processing in apoptotic HUVEC at 100 uM; type: functional, cell-based; settings: Homo sapiens
Outline: (§2)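 HUVEC grown on gelatin-coated dishes in RPMI-1640 with 15% calf serum, heparin and pituitary extract. Cells were preincubated 30 min with compound. Apoptosis was then induced by growth-factor withdrawal (RPMI-1640 alone), with compound present, for 8 h at 37 °C. Lysates (30 µg) were run on 15% SDS-PAGE Western blots for processed caspase-3 (p17/p12), caspase-8, caspase-9, cleaved PARP ([…]) and lamin A/C. Z-VAD-fmk served as full-inhibition control and β-actin as loading control.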

[8] = tested on: HUVEC; assay: Inhibition of PARP cleavage in apoptotic HUVEC at 100 uM; type: functional, cell-based; settings: Homo sapiens; outline: as §2
[9] = tested on: HUVEC; assay: Inhibition of lamin A/C cleavage in apoptotic HUVEC at 100 uM; type: functional, cell-based; settings: Homo sapiens; outline: as §2
[10] = tested on: HUVEC; assay: Inhibition of caspase 9 processing in apoptotic HUVEC at 100 uM; type: functional, cell-based; settings: Homo sapiens; outline: as §2
[11] = tested on: HUVEC; assay: Inhibition of caspase 9 processing in apoptotic HUVEC at 50 uM; type: functional, cell-based; settings: Homo sapiens; outline: as §2
[12] = tested on: HUVEC; assay: Inhibition of caspase 3 processing in apoptotic HUVEC at 10 uM; type: functional, cell-based; settings: Homo sapiens; outline: as §2
[13] = tested on: HUVEC; assay: Inhibition of caspase 8 processing in apoptotic HUVEC at 50 uM; type: functional, cell-based; settings: Homo sapiens; outline: as §2
[14] = tested on: HUVEC; assay: Inhibition of lamin A/C cleavage in apoptotic HUVEC at 50 uM; type: functional, cell-based; settings: Homo sapiens; outline: as §2
[15] = tested on: HUVEC; assay: Inhibition of PARP cleavage in apoptotic HUVEC at 50 uM; type: functional, cell-based; settings: Homo sapiens; outline: as §2
[16] = target: T1, Caspase-3; assay: Inhibition of caspase 3 in neutrophils

Chain of Caspase-8 (Q14790 217-374 limits assumed): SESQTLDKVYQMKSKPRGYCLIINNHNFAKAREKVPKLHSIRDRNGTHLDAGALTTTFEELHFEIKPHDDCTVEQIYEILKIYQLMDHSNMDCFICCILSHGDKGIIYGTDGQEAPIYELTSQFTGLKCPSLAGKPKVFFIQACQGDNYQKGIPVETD
Chain of Caspase-8 (Q14790 385-479 limits assumed): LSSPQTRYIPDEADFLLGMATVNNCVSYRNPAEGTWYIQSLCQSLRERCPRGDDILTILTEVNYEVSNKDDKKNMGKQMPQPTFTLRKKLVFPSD

SMILES	IC50 [1] [nM]	IC50 [2] [nM]	Ki [3] [nM]	IC50 [4] [nM]	IC50 [5] [nM]	IC50 [6] [nM]	Activity [7]	Activity [10]	Activity [11]	Activity [12]	Activity [13]	IC50 [16] [nM]	Activity [8]	Activity [9]	Activity [14]	Activity [15]
Cc1ccc(S(=O)(=O)OCCOc2ccc(CN3C(=O)C(=O)c4cc(S(=O)(=O)N5CCC[C@H]5COc5ccccc5)ccc43)cc2)cc1	> 500000	17.5	8.6	> 500000	50.9	> 500000										
COC[C@@H]1CCCN1S(=O)(=O)c1ccc2c(c1)C(=O)C(=O)N2Cc1ccc(OC)cc1	> 500000	18.4		> 10000	4	> 500000	Active	Active	Active	Active	Active				Active	Active
CC(C)(C)[Si](C)(C)Oc1ccc(CN2C(=O)C(=O)c3cc(S(=O)(=O)N4CCC[C@H]4COc4ccccc4)ccc32)cc1	> 500000	20	9.8	> 500000	366	> 500000										
COc1ccc(CN2C(=O)C(=O)c3cc(S(=O)(=O)N4CCC[C@H]4COc4ccccc4)ccc32)cc1	> 500000	9.7	4.8	> 500000	31.2	> 500000										
COC[C@@H]1CCCN1S(=O)(=O)c1ccc2c(c1)C(=O)C(=O)N2Cc1ccc(O)cc1	> 500000	47.8	23.5	> 60000	32.3	> 500000										
O=C1C(=O)N(Cc2ccc(OCCF)cc2)c2ccc(S(=O)(=O)N3CCC[C@H]3COc3ccccc3)cc21	> 500000	0.3	0.2	> 500000		> 500000										
CN1C(=O)C(=O)c2cc(S(=O)(=O)N3CCC[C@H]3COc3ccccc3)ccc21	> 500000	114	56.1	> 500000	190	> 500000						10000				
O=C1C(=O)N(Cc2ccc(O)cc2)c2ccc(S(=O)(=O)N3CCC[C@H]3COc3ccccc3)cc21	> 500000	8.2	4	> 25000	52.7	> 500000										
O=C1C(=O)N(Cc2ccc(I)cc2)c2ccc(S(=O)(=O)N3CCC[C@H]3COc3ccccc3)cc21	> 500000			> 500000	18.6	> 500000										
COC[C@@H]1CCCN1S(=O)(=O)c1ccc2c(c1)C(=O)C(=O)N2Cc1ccc(OCCBr)cc1	> 500000	16.3	8	> 15000	25.7	> 500000										
COC[C@@H]1CCCN1S(=O)(=O)c1ccc2c(c1)C(=O)C(=O)N2Cc1ccc(O[Si](C)(C)C(C)(C)C)cc1	> 500000	3.8	1.9	> 7000	69.8	> 500000										

Continued, in another order:

IC50 [1] [nM]	IC50 [2] [nM]	Ki [3] [nM]	IC50 [4] [nM]	IC50 [5] [nM]	IC50 [6] [nM]	Activity [7]	Activity [10]	Activity [11]	Activity [12]	Activity [13]	IC50 [16] [nM]	SMILES	Activity [8]	Activity [9]	Activity [14]	Activity [15]
> 500000	25.6	12.6	> 500000	42	> 500000							O=C1C(=O)N(Cc2ccc(OCCBr)cc2)c2ccc(S(=O)(=O)N3CCC[C@H]3COc3ccccc3)cc21				
> 25000	36.4	17.9	> 25000	93.3	> 25000	Active	Active	Active	Active	Active		COC[C@@H]1CCCN1S(=O)(=O)c1ccc2c(c1)C(=O)C(=O)N2Cc1ccc(OCCF)cc1	Active	Active		
> 500000	84.9	41.8	> 15000	1290	> 500000							COC[C@@H]1CCCN1S(=O)(=O)c1ccc2c(c1)C(=O)C(=O)N2				
> 500000	12	5.9	> 10000	1.8	> 500000				Active			COC[C@@H]1CCCN1S(=O)(=O)c1ccc2c(c1)C(=O)C(=O)N2Cc1ccc(I)cc1				
> 500000	16.9	8.3	> 10000	294	> 500000							O=C1Nc2ccc(S(=O)(=O)N3CCC[C@H]3COc3ccccc3)cc2C1=O				
> 500000	2.4	1.2	> 25000	304	> 500000	Active	Active	Active	Active	Active		COC[C@@H]1CCCN1S(=O)(=O)c1ccc2c(c1)C(=O)C(=O)N2C			Active	Active
> 500000	1.7	0.8	> 500000	13.8	> 500000							COC[C@@H]1CCCN1S(=O)(=O)c1ccc2c(c1)C(=O)C(=O)N2Cc1ccc(OCCOS(=O)(=O)c2ccc(C)cc2)cc1				
